Results on six compounds are retold here after PMC5413378 (Cancer research, 2017).

One data set has as its system BRD2, BRD3 and BRD4. Nature of the data set: BET protein depletion by immunoblotting in TNBC cell lines. It is filed as cell-based, human. Particulars: for effect on BET protein levels / concentration giving near-complete depletion of BRD2-4 proteins: TNBC cell lines; for effect on BET protein levels: immunoblotting. In general terms: In western blotting, separated proteins are transferred to a membrane and probed.

The test system of data set [1] is TNBC cell lines. Briefly: CellTiter Glo cell viability assay in a panel of 13 TNBC cell lines. Type of data set: cell-based, human. The following applies: for IC50: read-out: IC50 growth inhibition, in 9 of the 13 cell lines, 4 days. (In general: Cellular ATP, detected with luciferase, serves as a proxy for viable cell number.)
Data set [2] deals with MDA-MB-231 xenograft model. Briefly: MDA-MB-231 xenograft efficacy study. Type of data set: in vivo. The following applies: for antitumor activity: IV; for weight loss or overt toxicity: MDA-MB-231 model. The method, boiled down:
(§1)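 SCID mice bearing MDA-MB-231 xenografts or serially passaged WHIM24 PDX tumours were randomised once tumours reached 80-200 mm3. Test compound was given IV in 10% PEG400: 3% Cremophor: 87% PBS, 3 times per week for 3 weeks. Tumour size and body weight were measured 2-3 times weekly. Volume was (length×width2)/2, and TGI used group medians. Data are mean ± SEM (n=7-8), with two-tailed t test versus vehicle.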

Data set [3] in a line: PK analysis in MDA-MB-231 xenograft model. It is filed as in vivo, mice. The following applies: MDA-MB-231 model.
The nature of data set [4]: PK analysis in MDA-MB-468 xenograft model. It is filed as in vivo, mice. The following applies: MDA-MB-468 model.
The subject of data set [5] is BET proteins. Nature of the data set: PD analysis in MDA-MB-231 xenograft tumors. Type of data set: in vivo, SCID mice. Particulars: single dose 5 mg/kg, 1-3 h post drug exposure.
Data set [6] has as its system BET proteins. Nature of the data set: PD analysis in MDA-MB-468 xenograft tumors. It is filed as in vivo, SCID mice. The following applies: single dose 5 mg/kg, 1-3 h post drug exposure.
For data set [7], the system named is TNBC cell lines. Briefly: Annexin V-PI apoptosis flow cytometry analysis. It is filed as cell-based, human.
The test system of the next data set is MCL1. Nature of the data set: MCL1 expression by qRT-PCR and immunoblotting. The following applies: for expression of BRD2 and MCL1: MDA-MB-468 cells, 12 h immunoblotting, JQ1 2000 nM, dBET1 500 nM. It is filed as cell-based, human. (Real-time PCR tracks product formation cycle by cycle.)
For a further data set, the system named is MDA-MB-468 cells. Briefly: Proteomic profiling. It is filed as cell-based, human. Particulars: 2 h.
Data set [8] concerns caspase-3 and poly(ADP-ribose) polymerase (PARP). Briefly: Caspase-3 and PARP cleavage by immunoblotting. It is filed as cell-based, human. Particulars: as low as.
Data set [9] has as its system TNBC cell lines. It is filed as cell-based, human.
A further data set has as its system WHIM24 PDX model. Nature of the data set: WHIM24 PDX efficacy study. The following applies: for antitumor activity: 3 times per week for 3 weeks; for weight loss or apparent toxicity: WHIM24 model. Type of data set: in vivo. An outline of the steps: as §1
Data set [10] has as its system BET proteins. Nature of the data set: Pharmacodynamic analysis in WHIM24 tumors. It is filed as in vivo, SCID mice.
A short description of data set [11]: Pharmacokinetics in WHIM24 tumor-bearing mice. It is filed as in vivo. The following applies: single dose 10 mg/kg, at 1 and 3 h; concentrations diminished rapidly.
Data set [12] concerns MDA-MB-453 xenograft model. Briefly: MDA-MB-453 xenograft efficacy study. Type of data set: in vivo. Particulars: for weight loss or apparent toxicity: MDA-MB-453 model. The method, boiled down: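 Five million MDA-MB-453 cells were implanted subcutaneously in SCID mice, which were randomised at tumour size 80-200 mm3. Dosing was IV in 10% PEG400: 3% Cremophor: 87% PBS, or oral in 2% TPGS: 98% PEG200. Tumours and body weight were measured every 2-3 days. Volume was (length×width2)/2, and TGI (%) = (Vc-Vt)/(Vc-Vo)×100 using medians. Two-tailed t test versus vehicle; n=7-8.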

Data set [13] deals with MDA-MB-468 xenograft model. Briefly: MDA-MB-468 xenograft efficacy study. It is filed as in vivo, SCID mice. The following applies: 10 mg/kg, IV, 3 times per week for 2-3 weeks.
Another data set has as its system normal mouse tissues. Briefly: Toxicity in immune-competent Balb/c mice. It is filed as in vivo. The following applies: 5 mg/kg intravenously, daily, 5 days a week for 2 weeks. An outline of the steps: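 Immune-competent Balb/c mice received test compound intravenously, daily, 5 days a week for 2 weeks. Animals were sacrificed at the end of treatment, and tissues were examined for damage.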

For another data set, the target named is BRD4 (Mus musculus, UniProt Q9ESU6). Nature of the data set: BRD4 protein in mouse liver tissue. Particulars: single dose 5 mg/kg. It is filed as in vivo.
Data set [14] deals with BET proteins. Nature of the data set: Binding to BET proteins.

Each structure is given as a SMILES string. Bounds are passed on as bounds.

For `CCn1nc(C2CC2)cc1Nc1nc(C(=O)NCCCCCc2cccc3c2CN(C2CCC(=O)NC2=O)C3=O)nc2[nH]c3cc(-c4c(C)noc4C)c(OC)cc3c12` (stereo not drawn) [BETd-260], the “effect on BET protein levels” value in the data set on BRD2, BRD3 and BRD4 is “potently depleted BET proteins at low nanomolar concentrations”. Moreover, the “times more potent than BETd-246 in growth inhibition” value with TNBC cell lines [1] (TNBC cells) was 2-7 times. Also, in data set [2] (5 mg/kg, 3 times per week for 3 weeks, compared with BETd-246 at 10 mg/kg), the antitumor activity result was “much stronger antitumor activity than BETd-246”. Also, the “weight loss or overt toxicity” value in data set [2] is on record as “Neither BETd-246 nor BETd-260 caused significant weight loss”. Moreover, the “drug exposure in plasma and xenograft tumor tissue” value in data set [3] and in data set [4] was “much higher than that of BETd-246” throughout. Further, the “BET protein levels in xenograft tumors” value with BET proteins [5] and with BET proteins [6] was “effectively reduced BET protein levels” each time.
Consider `O=C1CCC(N2C(=O)c3ccccc3C2=O)C(=O)N1` (stereo not drawn) [Thalidomide, thalidomide, reference compound], for which, in the data set on BRD2, BRD3 and BRD4, the “effect on BET protein levels” value is “no significant effect”. In addition, in the data set with TNBC cell lines [7] (alone), the “effect on apoptosis induction and cell proliferation” value is “no significant effect”.
As for `Cc1sc2c(c1C)C(c1ccc(Cl)cc1)=N[C@@H](CC(=O)NCCCCNC(=O)COc1cccc3c1C(=O)N(C1CCC(=O)NC1=O)C3=O)c1nnc(C)n1-2` (stereo partly drawn) [dBET1, reference compound], the BET protein depletion result with BRD2, BRD3 and BRD4 (500 nM, MDA-MB-468 cells, 12 h) is listed as “effectively depleted BET proteins”. The “expression of BRD2 and MCL1” value with MCL1 is “downregulated MCL1 expression”.
With `Cc1sc2c(c1C)C(c1ccc(Cl)cc1)=N[C@@H](CC(=O)OC(C)(C)C)c1nnc(C)n1-2` [JQ1], in the data set on MCL1, the “expression of BRD2 and MCL1” value was “increased expression of BRD2 and MCL1”.
Consider `CCn1nc(C2CC2)cc1Nc1nc(C(=O)NCCCOCCOCCOCCCNc2cccc3c2C(=O)N(C2CCC(=O)NC2=O)C3=O)nc2[nH]c3cc(-c4c(C)noc4C)c(OC)cc3c12` (stereo not drawn) [BETd-246], for which the “concentration giving near-complete depletion of BRD2-4 proteins” value with BRD2, BRD3 and BRD4 (1 h treatment) lay in the range of 30 to 100 nM; in the data set on BRD2, BRD3 and BRD4 (3 h treatment) it was 10 to 30 nM. Further, in the data set with MDA-MB-468 cells (100 nM, MDA-MB-468, p<0.05, only proteins decreased out of ~5500 quantified), the “decrease of BRD2, BRD3 and BRD4 protein levels” value is no less than 2 fold. Moreover, the IC90 (in general, the concentration at which the effect reaches the 90% level) in the data set on TNBC cell lines [1] (in 7 of the 13 cell lines) was less than 100 nM. The IC50 (commonly the midpoint of a concentration-inhibition curve) in the data set on TNBC cell lines [1] was less than 10 nM. The “lowest concentration giving profound cleavage of caspase-3 and PARP” value in [8] amounted to 10 nM. Moreover, in the data set with MCL1 (as low as, MDA-MB-468, 8 h, qRT-PCR), the “lowest concentration giving significant down-regulation of MCL1 mRNA” value is reported as 10 nM. Moreover, the “synergy in combination with BM-1197, ABT-263 and A-1155463” value with TNBC cell lines [9] (in 6 of the 7 cell lines) is given as “Modest to strong synergy”. Moreover, the “strong synergistic induction of apoptosis in combination with ABT-199” value in the data set on TNBC cell lines [9] (panel of TNBC cell lines) is “only observed in MDA-MB-468”. Besides, the antitumor activity result in the data set with WHIM24 PDX model (5 mg/kg, IV) was “effectively inhibited WHIM24 tumor growth”; with WHIM24 PDX model (10 mg/kg, during treatment), “partial tumor regression”; in data set [2] (10 mg/kg, 3 times per week for 2-3 weeks), “very limited”; in data set [13], “no antitumor activity”. Besides, the results for the “weight loss or apparent toxicity” value (in the data set with WHIM24 PDX model; in data set [12]) were “Neither BETi-211 nor BETd-246 caused significant weight loss” and “No significant weight loss”, respectively. Besides, the “MCL1 protein levels in tumors” value in the data set with BET proteins [10] (as early as 3 h after treatment) is reported as “markedly reduced”. For the same compound, in the data set on BET proteins [10] (single IV dose 10 mg/kg), the “duration of BET protein reduction in tumors” value is “at least 9 h”. Besides, the “reduction of the levels of BET proteins in tumors” value in the data set on BET proteins [10] (single IV dose 10 mg/kg, as early as 1 h) is listed as greater than 80%. Besides, the “drug exposure in plasma and WHIM24 tumors” value in data set [11] is given as “reasonable drug exposure”. For the same compound, the “weight loss or overt toxicity” value in data set [2] is on record as “Neither BETd-246 nor BETd-260 caused significant weight loss”. Also, the “drug exposure in plasma and xenograft tumor tissue” value in [3] and in data set [4] was “very limited drug exposure” in each case. In addition, the “toxicity in normal mouse tissues” value with normal mouse tissues is recorded as “no significant toxicity”. Moreover, on BRD4, the “BRD4 protein in mouse liver tissue” value is reported as “effectively reduce BRD4 protein”.
Take `CCn1nc(C2CC2)cc1Nc1nc(COC)nc2[nH]c3cc(-c4c(C)noc4C)c(OC)cc3c12` [BETi-211]: on BET proteins [14], the Ki (in general, the equilibrium dissociation constant of an inhibitor or competing ligand from its target) is less than 1 nM and the “times more potent than RX-37, JQ-1, OTX-015 or IBET-762” value is 10-100 times. Besides, the “effect on BET protein levels” value with BRD2, BRD3 and BRD4 is given as “did not degrade BET proteins”. Moreover, the “increase of BRD2 protein level” value in the data set with MDA-MB-468 cells (1000 nM, MDA-MB-468) is 2 fold. The same compound returned a growth inhibition in the data set on TNBC cell lines [1] (at 2.5 μM, achieved in 2 of the 13 cell lines) of no less than 90%. Also, the IC50 in the data set with TNBC cell lines [1] was less than 1000 nM. In the data set on TNBC cell lines [7] (1000 nM, 48 h treatment), the apoptosis induction is on record as 3-25%. For the same compound, the “synergism with either BM-1197 or ABT-263” value with TNBC cell lines [9] was “No clear synergism”. The “weight loss or apparent toxicity” value in the data set on WHIM24 PDX model is recorded as “Neither BETi-211 nor BETd-246 caused significant weight loss”. Also, in data set [12] (50 mg/kg, daily, 5 days a week for 2 weeks), the tumor growth inhibition entry is recorded as “failed to achieve tumor growth inhibition”. In addition, the “weight loss or apparent toxicity” value in data set [12] was “No significant weight loss”.
